In brackets after ≈: the same amount, converted by molar mass. Activity calls are given as the source filed them. No cut-off for these calls is given here.
Experiments:
HepG2 = assay: Cytotoxicity against human HepG2 cells after 48 hrs by Alamar Blue-based assay; format: cell-based; settings: HepG2, 48 h
Method in brief: (§1)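 Cytotoxicity tested against human lymphoblasts CRL-8155 and hepatocytes HepG2. Highest concentration tested was 50 µM.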

Trypanosoma cruzi [1] = assay: Antitrypanosomal activity against Trypanosoma cruzi Tulahuen amastigotes infected in mouse 3T3 cells after 6 days by beta galactosidase reporter asay; format: functional, cell-based; settings: NIH3T3, 144 h
[2] = system: Trypanosoma brucei brucei; assay: Antitrypanosomal activity against Trypanosoma brucei brucei BF427 after 48 hrs by Alamar Blue-based assay; format: functional; settings: BF427, 48 h
[3] = Cytotoxicity against human CRL8155 cells after 48 hrs by Alamar Blue-based assay; format: cell-based; settings: CRL8155, 48 h; method in brief: as §1
[4] = Solubility of the compound in PBS at pH 7.4 at 50 uM after overnight incubation by LC-MS/MS method; format: physicochemical
Method in brief: (§2)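 Solubility measured at pH 7.4, 6.5 and 2.0.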

[5] = Solubility of the compound in PBS at pH 6.5 at 50 uM after overnight incubation by LC-MS/MS method; format: physicochemical; method in brief: as §2
[6] = Protein binding in Swiss Webster mouse plasma assessed as drug recovery at 2 uM by LC-MS/MS analysis; format: ADME, cell-free; settings: read-out: Drug recovery
Method in brief: (§3)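 Plasma protein binding measured in 100% mouse plasma, giving % recovery and % fraction unbound. Propranolol control included in every experiment.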

Liver = assay: Stability of the compound in mouse liver microsomes assessed as compound remaining by LC-MS/MS method; format: ADME, microsome
Method in brief: (§4)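 Incubation with mouse liver microsomes, run in duplicate. Testosterone and dextromethorphan included as controls in each assay.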

[7] = Fraction unbound in Swiss Webster mouse plasma at 2 uM by LC-MS/MS analysis; format: ADME, cell-free; method in brief: as §3
[8] = Solubility of the compound in HCl at pH 2.0 at 50 uM after overnight incubation by LC-MS/MS method; format: physicochemical; method in brief: as §2
[9] = Half life in mouse liver microsomes by LC-MS/MS method; format: ADME, microsome; method in brief: as §4
Trypanosoma cruzi [10] = assay: Antitrypanosomal activity against bioluminescent PpyRE9h expressing Trypanosoma cruzi Tulahuen […] infected subcutaneously in BALB/c mouse assessed as suppression of Trypanosoma cruzi infection at 100 mg/kg, po qd administered for 5 days measured after 6 weeks by IVIS imaging analysis; format: functional, organism-based
[11] = Selectivity ratio of EC50 for Trypanosoma cruzi Tulahuen amastigotes to EC50 for Trypanosoma brucei brucei BF427; format: functional
Trypanosoma cruzi [12] = assay: Antitrypanosomal activity against bioluminescent PpyRE9h expressing Trypanosoma cruzi Tulahuen […] infected subcutaneously in BALB/c mouse assessed as suppression of Trypanosoma cruzi infection at 50 mg/kg, po twice daily for 5 days measured after 6 weeks by IVIS imaging analysis; format: functional, organism-based
Method in brief: (§5)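 Balb/c mice infected SC on day 0 with 2x10^4 T. cruzi Tulahuen trypomastigotes expressing red-shifted luciferase (PpyRE9h). Oral dosing at 50 mg/kg twice daily on days 7-11 post-infection. D-luciferin (120 mg/kg) injected SC, mice anesthetized and imaged by IVIS 10-15 min later, at time points out to 42 days. Mice observed for toxicity.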

[13] = Drug level in Swiss Webster mouse brain at 5 mg/kg, ip after 1 hr by LC-MS/MS analysis; format: ADME, organism-based; settings: read-out: Drug uptake
Method in brief: (§6)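 Mice in groups of three got a single 5 mg/kg ip dose. Animals were sacrificed 1 h postdose, and brain and plasma were collected for analysis. Brain:plasma ratio was calculated from the mean concentrations.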

[14] = AUC in Swiss Webster mouse at 50 mg/kg, po by LC-MS/MS analysis; format: ADME, organism-based; settings: in vivo
Method in brief: (§7)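 Oral single dose of 50 mg/kg to mice (n=3). Blood sampled at time points up to 24 h. Cmax and AUC reported as average ± SEM.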

[15] = Ratio of drug level in Swiss Webster mouse brain to plasma at 5 mg/kg, ip measured after 1 hr by LC-MS/MS analysis; format: ADME, organism-based; settings: read-out: BPR; method in brief: as §6
[16] = Cmax in Swiss Webster mouse at 50 mg/kg, po by LC-MS/MS analysis; format: ADME, organism-based; parameters: dose 50 mg/kg, route oral; settings: in vivo; method in brief: as §7
[17] = Plasma concentration in Swiss Webster mouse at 5 mg/kg, ip after 1 hr by LC-MS/MS analysis; format: ADME, organism-based; method in brief: as §6
Mus musculus = assay: Toxicity in BALB/c mouse infected with bioluminescent PpyRE9h expressing Trypanosoma cruzi Tulahuen […] at 50 mg/kg, po twice daily for 5 days measured after 6 weeks; format: organism-based; settings: in vivo, 1008 h; method in brief: as §5
[18] = Plasma concentration in BALB/c mouse subcutaneously infected with bioluminescent PpyRE9h expressing Trypanosoma cruzi Tulahuen […] at 50 mg/kg, po twice daily measured immediately before seventh dose
[19] = Plasma concentration in BALB/c mouse subcutaneously infected with bioluminescent PpyRE9h expressing Trypanosoma cruzi Tulahuen tryptomastigotes at 50 mg/kg, po twice daily measured 6 hrs post seventh dose; format: ADME, organism-based
Method in brief: (§8)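 Infected Balb/c mice on the twice-daily 50 mg/kg oral regimen. Tail blood collected at the 7th dose, immediately before and 1 h and 6 h after administration (n=3).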

[20] = Plasma concentration in BALB/c mouse subcutaneously infected with bioluminescent PpyRE9h expressing Trypanosoma cruzi Tulahuen […] at 50 mg/kg, po twice daily measured 1 hr post seventh dose; format: ADME, organism-based; method in brief: as §8

| SMILES | EC50 (HepG2) [nM] | EC50 (Trypanosoma cruzi [1]) [nM] | EC90 (Trypanosoma cruzi [1]) [nM] | EC50 [2] [nM] | EC90 [2] [nM] | EC50 [3] [nM] | also measured |
| --- | --- | --- | --- | --- | --- | --- | --- |
| O=C(Nc1ccc2nc(-c3ccc(F)c(F)c3)cn2c1)N1CC[C@H](F)C1 | > 50000 | 9940 | > 20000 | > 20000 | > 20000 | > 50000 |  |
| O=C(Nc1ccn2cc(-c3cccc(F)c3F)nc2c1)N1CCCC1 | > 50000 | 1020 | 1610 | 580 | 2760 | > 50000 |  |
| O=C(Nc1ccn2cc(-c3ccccc3)nc2c1)N1CCCCC1 | > 50000 | 2750 | 12300 | 2510 | 4200 | > 50000 |  |
| O=C(Nc1ccn2cc(-c3nccs3)nc2c1)N1CC[C@H](F)C1 | > 50000 | > 20000 | > 20000 | > 20000 | > 20000 | > 50000 |  |
| O=C(Nc1ccn2cc(-c3ccccc3)nc2c1)N1CC[C@H](F)C1 | > 50000 | 1080 | 1730 | 620 | 770 | 44600 |  |
| O=C(Nc1ccn2cc(-c3ccc(F)c(F)c3)nc2c1)c1cccnc1 | > 50000 | 6270 | > 20000 | 6300 | > 20000 | > 50000 |  |
| O=C(Nc1ccn2cc(-c3cccc(F)c3)nc2c1)N1CCCC1 | > 50000 | 2950 | 6010 | 730 | 880 | > 50000 |  |
| CCN(CC)CCCC(C)Nc1c2ccc(Cl)cc2nc2ccc(OC)cc12 (centres undefined) [QUINACRINE] |  |  |  |  |  | 4230 |  |
| O=C(Nc1ccn2cc(-c3ccc(F)c(F)c3)nc2c1)c1cccnc1Cl | > 50000 | 7340 | > 20000 | > 20000 | > 20000 | > 50000 |  |
| O=C(Nc1ccn2cc(-c3ccccc3)nc2c1)N1CCCC1 | > 50000 | 4460 | 6440 | 2230 | 3270 | 36000 |  |
| O=C(Nc1ccn2cc(-c3cccc(F)c3F)nc2c1)N1CC[C@H](F)C1 | > 50000 | 940 | 1360 | 180 | 920 | > 50000 | solubility at 50 µM [4]: 6.4 µM (≈ 2.31 µg/mL); solubility at 50 µM [5]: 6.8 µM (≈ 2.45 µg/mL); recovery at 2 µM [6]: 68.4%; Stability (Liver): 86.3%; fraction unbound at 2 µM [7]: 0.026; solubility at 50 µM [8]: 53.1 µM (≈ 19.1 µg/mL); half-life [9]: > 1 h |
| C[C@]12CC[C@H]3[C@@H](CCC4=CC(=O)CC[C@@]43C)[C@@H]1CC[C@@H]2O [TESTOSTERONE] |  |  |  |  |  |  | half-life [9]: 0.0947 h |
| O=C(Nc1ccn2cc(-c3ccc(F)c(F)c3)nc2c1)N1CCCCC1 | > 50000 | 2840 | 4400 | 1200 | 1750 | 47400 |  |
| O=C(Cn1ccnc1[N+](=O)[O-])NCc1ccccc1 [BENZNIDAZOLE] |  | 690 | 1360 |  |  |  | Activity (Trypanosoma cruzi [10]): Active |
| Cn1nc(C(C)(C)C)cc1C(=O)Nc1cc2nc(-c3ccc(F)c(F)c3)cn2cn1 | > 50000 | 170 | 640 | 6990 | > 20000 | 14500 | solubility at 50 µM [4]: 2.7 µM (≈ 1.11 µg/mL); solubility at 50 µM [5]: 7.6 µM (≈ 3.12 µg/mL); recovery at 2 µM [6]: 73.3%; Stability (Liver): 47.1%; fraction unbound at 2 µM [7]: 0.007; solubility at 50 µM [8]: 1.3 µM (≈ 0.534 µg/mL); half-life [9]: 1 h |
| O=C(Nc1ccn2cc(-c3cccc(F)c3F)nc2c1)N1CCCCC1 | > 50000 | 1000 | 1580 | 720 | 870 | > 50000 |  |
| Cn1nc(C(C)(C)C)cc1C(=O)Nc1ccn2cc(-c3ccc(F)c(F)c3)nc2c1 | > 50000 | 570 | 1520 | 710 | > 20000 | > 50000 |  |
| O=C(Nc1ccn2cc(-c3cccc(F)c3)nc2c1)N1CCCCC1 | > 50000 | 3100 | 4530 | 970 | 1480 | > 50000 |  |
| O=C(Nc1ccn2cc(-c3ccc(F)c(F)c3)nc2c1)N1CCCC1 | > 50000 | 2240 | 2570 | 320 | 730 | > 50000 | Ratio EC50 [11]: 7 |
| O=C(Nc1ccn2cc(-c3ccc(F)c(F)c3)nc2n1)N1CC[C@H](F)C1 | > 50000 | 2530 | > 20000 | > 20000 | > 20000 | > 50000 | solubility at 50 µM [5]: 42 µM (≈ 15.2 µg/mL); recovery at 2 µM [6]: 49%; fraction unbound at 2 µM [7]: 0.081 |
| O=C(Nc1cc2nc(-c3ccc(F)c(F)c3)cn2cn1)N1CC[C@H](F)C1 | > 50000 | 90 | 150 | 20 | 50 | > 50000 | Activity (Trypanosoma cruzi [12]): Active; concentration at 1 h [13]: 1.12 µM; AUC [14]: 59.8 µM·h; Kp at 1 h [15]: 0.856; solubility at 50 µM [4]: 2.1 µM (≈ 0.759 µg/mL); solubility at 50 µM [5]: 2.4 µM (≈ 0.867 µg/mL); recovery at 2 µM [6]: 56.1%; Stability (Liver): 96%; fraction unbound at 2 µM [7]: 0.099; Cmax [16]: 5.7 µM; concentration at 1 h [17]: 1.31 µM; Activity (Mus musculus): Non-Toxic; solubility at 50 µM [8]: 1.6 µM (≈ 0.578 µg/mL); concentration at 0 hr [18]: 4.8 µM; concentration at 6 h [19]: 5.8 µM; half-life [9]: > 1 h; concentration at 1 h [20]: 9 µM |
| COc1ccc2c(c1)[C@]13CCCC[C@@H]1[C@H](C2)N(C)CC3 [DEXTROMETHORPHAN] |  |  |  |  |  |  | half-life [9]: 0.0185 h |
| O=C(Nc1ccn2cc(-c3ccc(F)c(F)c3)nc2c1)N1CC[C@H](F)C1 | > 50000 | 390 | 600 | 160 | 310 | 35300 | concentration at 1 h [13]: 0.55 µM; Kp at 1 h [15]: 0.114; solubility at 50 µM [4]: 32.8 µM (≈ 11.8 µg/mL); solubility at 50 µM [5]: 49.9 µM (≈ 18 µg/mL); recovery at 2 µM [6]: 64.5%; Stability (Liver): 100%; fraction unbound at 2 µM [7]: 0.04; concentration at 1 h [17]: 4.84 µM; solubility at 50 µM [8]: 45.9 µM (≈ 16.5 µg/mL); half-life [9]: > 1 h |
| O=C(Nc1ccn2cc(-c3cccc(F)c3)nc2c1)N1CC[C@H](F)C1 | > 50000 | 710 | 880 | 160 | 820 | 29700 | solubility at 50 µM [4]: 49.7 µM (≈ 17 µg/mL); solubility at 50 µM [5]: 43.8 µM (≈ 15 µg/mL); recovery at 2 µM [6]: 68.5%; Stability (Liver): 84.5%; fraction unbound at 2 µM [7]: 0.03; solubility at 50 µM [8]: 52 µM (≈ 17.8 µg/mL); half-life [9]: > 1 h |
| N=C(N)c1ccc(OCCCCCOc2ccc(C(=N)N)cc2)cc1 [PENTAMIDINE] |  |  |  | 2.16 | 6.13 |  |  |
| O=C(Nc1ccn2cc(-c3cccs3)nc2c1)N1CC[C@H](F)C1 | > 50000 | 2680 | 3920 | 1000 | 2670 | > 50000 |  |
| CC(C)NCC(O)COc1cccc2ccccc12 (centres undefined) [PROPRANOLOL] |  |  |  |  |  |  | recovery at 2 µM [6]: 75.7%; fraction unbound at 2 µM [7]: 0.114 |
| Cc1noc(C)c1C(=O)Nc1ccn2cc(-c3ccc(F)c(F)c3)nc2c1 | > 50000 | 9060 | > 20000 | > 20000 | > 20000 | > 50000 |  |

Reference: ChEMBL document CHEMBL4033772, “New Class of Antitrypanosomal Agents Based on Imidazopyridines” (ACS Med Chem Lett, 2017)
